The species named for one assay is Homo sapiens. Briefly: Selectivity ratio of IC50 for 17beta-HSD1 in human placental microsomal fraction to IC50 for 17beta-HSD2 in human placental microsomal fraction. The assay is classed as microsomes. The following applies: Microsome.
The target of assay [1] is T1, Estrogen receptor (Homo sapiens) (UniProt P03372).
T1 sequence (whole entry): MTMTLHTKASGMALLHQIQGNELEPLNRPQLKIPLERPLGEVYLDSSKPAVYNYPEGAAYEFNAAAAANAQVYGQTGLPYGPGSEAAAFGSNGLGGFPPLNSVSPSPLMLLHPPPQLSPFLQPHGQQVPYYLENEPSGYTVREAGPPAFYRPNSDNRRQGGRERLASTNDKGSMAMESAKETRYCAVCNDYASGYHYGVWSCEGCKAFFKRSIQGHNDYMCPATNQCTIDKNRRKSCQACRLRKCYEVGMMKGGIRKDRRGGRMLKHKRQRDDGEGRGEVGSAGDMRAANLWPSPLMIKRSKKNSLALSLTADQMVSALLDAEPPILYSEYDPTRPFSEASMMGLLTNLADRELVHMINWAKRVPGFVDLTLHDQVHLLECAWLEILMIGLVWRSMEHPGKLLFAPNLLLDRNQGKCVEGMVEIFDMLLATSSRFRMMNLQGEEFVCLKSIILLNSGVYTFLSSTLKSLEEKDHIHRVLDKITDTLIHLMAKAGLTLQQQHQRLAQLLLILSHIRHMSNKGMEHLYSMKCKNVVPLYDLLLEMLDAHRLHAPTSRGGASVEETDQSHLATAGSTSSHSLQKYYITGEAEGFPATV
Briefly: Displacement of [3H]E2 from human recombinant ERalpha after 1 hr by scintillation counting analysis relative to E2. The method, boiled down: (§1)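 Competitive binding assay against ERα and ERβ, with E2 as internal reference.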
Background: Loss of bound radioactivity is the signal in a displacement assay; it reports binding, not function.

The target of assay [2] is T2, 17-beta-hydroxysteroid dehydrogenase type 1 (Homo sapiens) (UniProt P14061).
T2 sequence (whole entry): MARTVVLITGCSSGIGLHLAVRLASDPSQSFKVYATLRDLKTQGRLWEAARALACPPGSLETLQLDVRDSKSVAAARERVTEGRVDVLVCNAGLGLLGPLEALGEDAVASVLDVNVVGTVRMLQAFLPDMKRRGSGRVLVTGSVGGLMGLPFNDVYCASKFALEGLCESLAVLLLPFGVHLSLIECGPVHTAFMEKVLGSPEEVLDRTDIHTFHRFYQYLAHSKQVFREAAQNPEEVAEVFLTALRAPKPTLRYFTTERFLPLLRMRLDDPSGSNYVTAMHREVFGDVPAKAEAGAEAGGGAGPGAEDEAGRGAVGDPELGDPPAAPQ
The note with it: at 1 µM.

Assay [3] has as its target T3, 17-beta-hydroxysteroid dehydrogenase type 2 (Homo sapiens) (UniProt P37059).
T3 sequence (whole entry): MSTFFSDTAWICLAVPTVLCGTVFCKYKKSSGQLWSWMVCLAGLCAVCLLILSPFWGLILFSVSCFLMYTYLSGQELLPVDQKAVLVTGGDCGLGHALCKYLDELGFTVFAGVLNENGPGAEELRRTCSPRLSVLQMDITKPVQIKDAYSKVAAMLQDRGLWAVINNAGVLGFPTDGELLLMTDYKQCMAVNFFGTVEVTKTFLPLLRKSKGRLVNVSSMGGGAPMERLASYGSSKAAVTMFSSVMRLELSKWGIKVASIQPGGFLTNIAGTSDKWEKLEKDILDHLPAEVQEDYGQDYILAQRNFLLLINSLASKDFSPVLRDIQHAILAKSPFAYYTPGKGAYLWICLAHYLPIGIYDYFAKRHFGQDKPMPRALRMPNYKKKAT
Briefly: Inhibition of 17beta-HSD2 in human MDA-MB-231 cells using [3H]E2 as substrate at 1 uM after 6 hrs by HPLC analysis. The assay is classed as cell-based.

Assay [4] concerns the target Estrogen receptor beta (Homo sapiens) (UniProt Q92731). Briefly: Displacement of [3H]E2 from human recombinant ERbeta after 1 hr by scintillation counting analysis relative to E2. The method in brief: as §1
The target of assay [5] is T3, 17-beta-hydroxysteroid dehydrogenase type 2 (Homo sapiens). The following applies: Placenta, Microsomal, at 1 µM.
Assay [6] concerns the target T4, 17-beta-hydroxysteroid dehydrogenase type 1 (Homo sapiens, UniProt P14061).
T4 sequence (P14061 whole entry): T2 sequence (whole entry)
Briefly: Inhibition of 17beta-HSD1 in human placental cytosolic fraction using [3H]E1 as substrate assessed as formation of E2 by HPLC analysis.

Broadly, the inhibition is the share of the control response that was lost under treatment. Read a high inhibition as strong suppression. A word on the IC50: it is the concentration that gives 50% inhibition.

Sequence of Estrogen receptor beta (Homo sapiens) (Q92731 whole entry): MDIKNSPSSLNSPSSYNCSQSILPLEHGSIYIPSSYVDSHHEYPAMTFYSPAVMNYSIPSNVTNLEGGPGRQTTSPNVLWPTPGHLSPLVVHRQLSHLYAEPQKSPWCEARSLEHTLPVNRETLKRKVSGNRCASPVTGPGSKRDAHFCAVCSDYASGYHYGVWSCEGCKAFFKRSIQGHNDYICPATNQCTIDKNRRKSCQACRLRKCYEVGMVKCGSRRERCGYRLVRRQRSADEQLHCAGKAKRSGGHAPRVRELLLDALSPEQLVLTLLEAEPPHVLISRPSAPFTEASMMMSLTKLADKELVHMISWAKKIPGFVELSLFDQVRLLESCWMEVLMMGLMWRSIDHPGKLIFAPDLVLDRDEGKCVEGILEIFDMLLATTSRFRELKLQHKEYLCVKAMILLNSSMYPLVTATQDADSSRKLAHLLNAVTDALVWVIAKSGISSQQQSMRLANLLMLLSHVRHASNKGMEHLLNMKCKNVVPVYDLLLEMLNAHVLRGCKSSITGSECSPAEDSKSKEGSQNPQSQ

Consider `COc1cccc(N(C)C(=O)c2ccc(-c3cccc(N(C)C)c3)s2)c1`, for which the Ratio IC50 in the assay listed under Homo sapiens was 63. In addition, the RBA in assay [1] and in assay [4] was less than 0.1% in each case. Further, the inhibition in assay [2] came to 11%; in assay [3] it was 71%; in assay [5] it was 82%.

`COc1cccc(N(C)C(=O)c2ccc(-c3ccc(OC)c(F)c3)s2)c1`: the RBA in assay [1] and in assay [4] was less than 0.1% in each case. In assay [6], the 50% inhibitory concentration (IC50) was greater than 40 µM. Besides, the inhibition came out at 15% in assay [2] and 72% in assay [5].

Source of the values: ChEMBL document CHEMBL2321834 (J Med Chem, 2013).
